Most compounds without a hit are left out; they make up all but 2.4% or so of the library.
Rpn11 inh: inhibitors of human proteasome Rpn11. inhibition, % at 20 µM. 360,000 tested, 0.59% active. human 26S proteasome, Ub4-pepOG fluorescence polarization; 20S core pre-blocked with epoxomicin. O00487;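 active = inhibition at 20 µM, scaled to each plate's controls, above about 33%, limit read from the data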
PREPL inh: inhibits the human prolyl oligopeptidase-like enzyme; Q4J6C6; recombinant PREPL, fluorescence polarization activity-based probe; inhibition, % at 5.96 µM; 320,000 tested, 0.68% active; in the data active = inhibition above about 43%;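 also: 0% = enzyme with DMSO and 100% = wells lacking enzyme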
Target sequence (Q4J6C6 whole entry, looked up): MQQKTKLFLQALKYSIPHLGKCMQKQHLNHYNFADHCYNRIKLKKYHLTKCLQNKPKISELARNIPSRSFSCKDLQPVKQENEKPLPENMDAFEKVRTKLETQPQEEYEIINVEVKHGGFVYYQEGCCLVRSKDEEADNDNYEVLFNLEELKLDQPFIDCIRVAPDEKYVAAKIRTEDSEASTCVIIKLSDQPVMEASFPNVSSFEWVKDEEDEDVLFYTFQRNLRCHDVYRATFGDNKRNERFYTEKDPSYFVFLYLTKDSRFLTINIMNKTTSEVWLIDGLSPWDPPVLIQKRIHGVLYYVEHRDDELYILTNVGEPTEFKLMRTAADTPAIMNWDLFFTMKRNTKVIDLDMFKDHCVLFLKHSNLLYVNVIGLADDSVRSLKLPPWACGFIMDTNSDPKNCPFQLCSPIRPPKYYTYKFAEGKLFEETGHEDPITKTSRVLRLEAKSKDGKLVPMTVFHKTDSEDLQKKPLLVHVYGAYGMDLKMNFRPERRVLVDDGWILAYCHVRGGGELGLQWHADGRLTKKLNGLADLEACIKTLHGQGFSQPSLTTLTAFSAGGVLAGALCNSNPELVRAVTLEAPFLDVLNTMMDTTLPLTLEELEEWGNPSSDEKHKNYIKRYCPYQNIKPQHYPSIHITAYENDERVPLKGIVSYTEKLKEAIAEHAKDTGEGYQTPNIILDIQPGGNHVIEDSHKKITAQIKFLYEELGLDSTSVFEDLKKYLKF
HNF4A DNA FP: change in binding of human HNF4 alpha to DNA | P41235 | HNF4a-FITC DNA binding, fluorescence polarization, 1 h | activity change, % at 10 µM | 360,000 tested, 0.3% active; in the data active = activity change above about 30%, passing the limit was not always enough
Tb MetRS inh: Trypanosoma brucei MetRS inhibition. 360,000 tested, 0.4% active. inhibition, % at 11.9 µM. purified T. brucei MetRS, ATP depletion, Kinase-Glo luminescence;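 active = inhibition above a per-plate cutoff of the control wells' mean inhibition plus 3 SD, cut at about 5.5% in these data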;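 also: 0% = DMSO wells median and 100% = median of wells with control inhibitor compound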
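Dosing: 11.9 µM single point; system: parasite MetRS enzyme; technique: luminescence of leftover ATP; times: 15 min enzyme-compound preincubation, 2 h reaction, 10 min detection, 25 °C; replicates: each compound tested once; read-out basis: percent inhibition relative to median high and low control wells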
CSN inh: blocks human CSN-mediated cullin deneddylation; Purified CSN, SCF-Nedd8-OG deneddylation, fluorescence polarization; inhibition, % at 12.5 µM; 360,000 tested, 0.38% active; AID 651999;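 active = pattern-corrected inhibition above about 35%, with an unprinted fluorescence ratio check between 0.5 and 1.5, limit read from the data, passing the limit was not always enough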;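 also: 0% = enzyme with substrate and 100% = substrate without enzyme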
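Assay system: purified human Csn5 enzyme expressed in HEK293T cells; Input: 0.24 nM Csn5 enzyme, final concentration; Reagent: 10 nM SCFSkp2-Nedd8OG; Compound dosing: 12.5 µM single point; Times: reaction 90 min, room temperature; Technique: fluorescence polarization readout.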
Neddyl block: cullin neddylation inhibition | TR-FRET cullin neddylation, biochemical | P61081+Q13564 | inhibition, % at 25 µM | 360,000 tested, 0.58% active; in the data active = inhibition above about 36%
Rpn11 confirm: Rpn11 inhibition confirmation, single concentration; AID 602318; 1,900 tested, 29% active; inhibition, % at 20 µM; purified human 26S proteasome, Ub4-pepOG fluorescence polarization; proteasome pretreated with epoxomicin; shares compounds with Rpn11 inh
MMP-2 inh: MMP-2 (human) inhibition counter-screen; 1,900 tested, 4% active; recombinant MMP-2, FRET peptide cleavage fluorescence; shares compounds with Rpn11 inh; inhibition, % at 20 µM; AID 602330;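 also: human MMP-2 activated beforehand with APMA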
Thrombin inh: blocks bovine thrombin, flagging nonselective RPN11 hits; shares compounds with Rpn11 inh; bovine thrombin cleavage of Ub4-pepOG, fluorescence polarization; inhibition, % at 20 µM; 1,900 tested, 13% active; AID 602333;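 active = mean inhibition at least 40% at 20 µM, or signal 3 deviations below plate average, so some actives read negative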;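 also: plate controls were thrombin with DMSO for no effect and buffer wells lacking thrombin for full effect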
Starred values were filed as active, the others as inactive; i = inactive; / = no result shown. Rule as the data show it, unless noted: active = inhibition above about 40%; inactive = the rest.

SMILES	Rpn11 inh	PREPL inh	HNF4A DNA FP	Tb MetRS inh	CSN inh	Neddyl block	Rpn11 confirm	MMP-2 inh	Thrombin inh
CC(C)C/C(=N/O)c1cn(C)c2ccccc12	-4	-5	2	0	-6	-6	/	/	/
O=Cc1c(C(=O)O)n(Cc2ccccc2Cl)c2ccccc12	-1	4	2	0	2	4	/	/	/
O=C(NC1CC1)c1cn(Cc2ccccc2)nc1-c1ccccc1	1	/	-2	0	7	0	/	/	/
CC[C@H]1CN(C)CCc2c([nH]c3ccccc23)C(=O)C[C@@H]1/C(=C\OC)C(=O)OC	1	0	1	1	-5	7	/	/	/
COc1ccccc1N1C(=O)NC(=O)/C(=C/c2ccc([N+](=O)[O-])s2)C1=O	/	21	/	/	/	/	/	/	/
CCc1cccc(CC)c1NC(=S)N1CC2CC(C1)c1cccc(=O)n1C2 (configuration not stated)	-1	0	3	0	2	4	/	/	/
C=CCn1c(O)c(Cc2ccc(OCC)cc2)c(=O)[nH]c1=O	-2	/	-2	-1	2	-1	/	/	/
O=c1[nH]c(=O)n(-c2cccc(F)c2)c(O)c1/C=C1\C=Nc2ccccc21	62*	6	-1	0	6	8	9	-22	3
Cc1ncoc1C(=O)NCC1=C(c2ccc(S(C)(=O)=O)cc2)C[C@@H]2CC[C@H]1N2Cc1ccco1	2	/	-1	-1	2	-6	/	/	/
CCCCCSc1cc(OC)c(CCNC)cc1OC	138*	4	-7	-1	-4	5	13	-21	2
COc1ccc2[nH]cc(C3=CCNCC3)c2c1	/	51*	/	/	/	/	/	/	/
Cc1cc(C=C2C(=O)N(C)C(=S)N(C)C2=O)c(C)n1-c1ccncc1	42*	-12	-6	0	10	-16	7	-10	11
Cc1cc(/C=C2/C(=O)NC(=O)N(c3ccc(Br)cc3)C2=O)c(C)n1C	52*	2	3	0	13	2	6	5	-57
CCC(=NCCc1c[nH]c2ccccc12)c1c(O)n(C)c(=O)n(C)c1=O	-2	14	4	0	1	13	/	/	/
O=C(CN1CCN(Cc2cccc(Cl)c2)C1=O)N1CCC2(CC1)OCCO2	4	15	0	-1	-2	2	/	/	/
O=C(NN=Cc1ccc(N(CCCl)CCCl)cc1)C(=O)c1c[nH]c2ccccc12	52*	/	8	0	6	8	57*	14	34
COc1ccc(Cn2c(N)c(C(=O)NCc3ccco3)c3nc4ccccc4nc32)cc1	67*	13	12	0	7	/	-2	-37	-4
COc1ccc(-n2nc(C(=O)NCC(=O)N3CCC4(CC3)OCCO4)c3ccccc3c2=O)cc1Cl	1	8	0	0	1	5	/	/	/
Cc1ccc(N)cc1Cl	-6	/	0	0	-2	-14	/	/	/
C=CCn1c(O)c(/C=C/C=Nc2ccccc2)c(=O)[nH]c1=O	88*	3	33	-1	24	-1	98*	-59	-47
O=c1[nH]c(=O)n(Cc2ccccc2)c(O)c1/C=N/NCCO	47*	10	19	0	19	16	39	-33	25
Cc1ccnc(-n2c(C)cc(C=C3C(=O)N(C)C(=S)N(C)C3=O)c2C)c1	47*	-8	4	-1	6	-3	-5	28	-42
Nc1cc(C(=O)Nc2ccccc2F)ccc1N1CC2CC(C1)c1cccc(=O)n1C2 (configuration not stated)	-2	/	2	0	1	39	/	/	/
COc1ccc(Cn2c(O)c(/C=N/NC(=O)c3ccccc3)c(=O)[nH]c2=O)cc1	13	0	8	0	14	/	/	/	/
C=CCn1c(=O)c(C=Nc2c(OC)cccc2[N+](=O)[O-])c(O)n(CCCC)c1=O	78*	6	21	0	10	-49	53*	6	47*
SMILES	Rpn11 inh	PREPL inh	HNF4A DNA FP	Tb MetRS inh	CSN inh	Neddyl block	Rpn11 confirm	MMP-2 inh	Thrombin inh
O=C1N(c2nncs2)CCN1[N+](=O)[O-]	-10	2	-1	0	-3	4	/	/	/
Cc1ccc(N2C(=O)/C(=C/N3CCN(C(=O)c4ccco4)CC3)C(=O)NC2=S)cc1C	88*	9	2	-1	15	-2	10	7	-1
CN(C)C(=O)Oc1ccc(Br)c2ccccc12	0	-9	0	0	-3	i	/	/	/
Cc1cc(C)c(NC2=NCCS2)cc1C	6	/	3	0	-1	3	/	/	/
O=C1NC(=O)N(CCc2ccc(F)cc2)C(=O)/C1=C/c1ccco1	71*	12	-17	0	43*	2	29	37	-1
CCOc1cc2c(cc1OCC)-n1cccc1C(c1cc(C)c(OC)cc1C)NC2 (configuration not stated)	8	14	0	0	-1	7	/	/	/
CC(C)CCOC(=O)c1c(N)n(CC2CCCO2)c2nc3ccccc3nc12 (configuration not stated)	7	4	-2	1	4	/	/	/	/
Cc1cccc(N2C(=O)/C(=C/N3CCN(C(=O)c4ccco4)CC3)C(=O)NC2=S)c1	50*	2	9	-1	14	-2	19	10	14
Brc1ccc2c(c1)CN(CC1CCCCC1)Cc1cnnn1-2	-1	/	0	-1	2	0	/	/	/
C=C1[C@H]2CC[C@H]3[C@]4(C)C[C@H](O[C@H]5O[C@H](CO)[C@@H](OS(=O)(=O)O)[C@H](OS(=O)(=O)O)[C@H]5OC(=O)CC(C)C)C[C@@H](C(=O)O)[C@H]4CC[C@]3(C2)[C@H]1O	-2	-6	1	-2	-2	-4	/	/	/
CCn1c(O)c(C=Nc2ccc(N3CCOCC3)cc2)c(=O)n(CC)c1=S	-154	5	6	1	-69	-12	/	/	/

From PubChem BioAssay
